Reference: ChEMBL document CHEMBL1129566 (J Med Chem, 1996)
Converted amounts (≈) assume the structure as drawn.

Experiments:
Assay type in all cases: functional
Streptococcus pneumoniae [1] = assay: Minimum inhibitory concentration for antibacterial activity against Streptococcus pneumoniae Q19 (pen s)
Procedure, shortened: (§1)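 Two-fold agar dilution on Mueller-Hinton agar. Overnight broth cultures diluted in fresh broth to […]; 10⁴ CFU/spot applied by inoculating apparatus onto plates with graded drug concentrations. Incubated 18 h at 37 °C; MIC taken as the lowest concentration giving complete growth inhibition.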

Staphylococcus aureus [2] = assay: In vitro minimum inhibitory concentration required to produce antibacterial activity against Staphylococcus aureus 887MSSA; procedure, shortened: as §1
Enterococcus faecalis = assay: In vitro minimum inhibitory concentration required to produce antibacterial activity against Enterococcus faecalis ATCC 29212; procedure, shortened: as §1
Staphylococcus aureus [3] = assay: In vitro minimum inhibitory concentration required to produce antibacterial activity against Staphylococcus aureus 743 MRSA; procedure, shortened: as §1
Citrobacter freundii = assay: In vitro minimum inhibitory concentration required to produce antibacterial activity against Citrobacter freundii 902; procedure, shortened: as §1
Escherichia coli = assay: In vitro minimum inhibitory concentration required to produce antibacterial activity against Escherichia coli 25922; procedure, shortened: as §1
Pseudomonas aeruginosa = assay: In vitro minimum inhibitory concentration required to produce antibacterial activity against Pseudomonas aeruginosa ATCC 27853; procedure, shortened: as §1
Enterobacter cloacae = assay: In vitro minimum inhibitory concentration required to produce antibacterial activity against Enterobacter cloacae 908SSI; procedure, shortened: as §1
Streptococcus pneumoniae [4] = assay: In vitro minimum inhibitory concentration required to produce antibacterial activity against Streptococcus pneumoniae 1/37(pen r); procedure, shortened: as §1

SMILES	MIC (Streptococcus pneumoniae [1]) [µg/mL]	MIC (Staphylococcus aureus [2]) [µg/mL]	MIC (Enterococcus faecalis) [µg/mL]	MIC (Staphylococcus aureus [3]) [µg/mL]	MIC (Citrobacter freundii) [µg/mL]	MIC (Escherichia coli) [µg/mL]	MIC (Pseudomonas aeruginosa) [µg/mL]	MIC (Enterobacter cloacae) [µg/mL]	MIC (Streptococcus pneumoniae [4]) [µg/mL]
C=CCO/N=C(\C(=O)N[C@@H]1C(=O)N2C(C(=O)O)=C(/C=C3\CCN(CC(F)(F)F)C3=O)CS[C@H]12)c1csc(N)n1	≤ 0.06	4 (≈ 6.82 µM)	32 (≈ 54.6 µM)	4 (≈ 6.82 µM)	2 (≈ 3.41 µM)	1 (≈ 1.7 µM)	8 (≈ 13.6 µM)	4 (≈ 6.82 µM)	0.5 (≈ 0.852 µM)
Nc1nc(/C(=N/O)C(=O)N[C@@H]2C(=O)N3C(C(=O)O)=C(/C=C4\CN(c5ccccc5)C4=O)CS[C@H]23)cs1	0.5 (≈ 0.95 µM)	0.5 (≈ 0.95 µM)	0.25 (≈ 0.475 µM)	8 (≈ 15.2 µM)	1 (≈ 1.9 µM)	1 (≈ 1.9 µM)	16 (≈ 30.4 µM)	2 (≈ 3.8 µM)	4 (≈ 7.6 µM)
Nc1nc(/C(=N/O)C(=O)N[C@@H]2C(=O)N3C(C(=O)O)=C(/C=C4\CCN(Cc5nn[nH]n5)C4=O)CS[C@H]23)cs1	0.12 (≈ 0.22 µM)	8 (≈ 14.6 µM)	16 (≈ 29.3 µM)	32 (≈ 58.5 µM)	2 (≈ 3.66 µM)	0.25 (≈ 0.457 µM)	> 32	16 (≈ 29.3 µM)	2 (≈ 3.66 µM)
Nc1nc(/C(=N/O)C(=O)N[C@@H]2C(=O)N3C(C(=O)O)=C(/C=C4\CCN(c5ccccc5)C4=O)CS[C@H]23)cs1	0.06 (≈ 0.111 µM)	0.5 (≈ 0.925 µM)	0.25 (≈ 0.462 µM)	8 (≈ 14.8 µM)	0.25 (≈ 0.462 µM)	0.25 (≈ 0.462 µM)	16 (≈ 29.6 µM)	0.5 (≈ 0.925 µM)	2 (≈ 3.7 µM)
Nc1nc(/C(=N/O)C(=O)N[C@@H]2C(=O)N3C(C(=O)O)=C(/C=C4\CCN(c5cccnc5)C4=O)CS[C@H]23)cs1	0.12 (≈ 0.222 µM)	1 (≈ 1.85 µM)	0.5 (≈ 0.923 µM)	8 (≈ 14.8 µM)	≤ 0.12	≤ 0.12	16 (≈ 29.5 µM)	≤ 0.12	2 (≈ 3.69 µM)
CO/N=C(\C(=O)N[C@@H]1C(=O)N2C(C(=O)O)=C(/C=C3\CCN(CC(F)(F)F)C3=O)CS[C@H]12)c1csc(N)n1	≤ 0.03	8 (≈ 14.3 µM)	> 32	8 (≈ 14.3 µM)	0.25 (≈ 0.446 µM)	0.25 (≈ 0.446 µM)	8 (≈ 14.3 µM)	1 (≈ 1.78 µM)	0.5 (≈ 0.892 µM)
Nc1nc(/C(=N/O)C(=O)N[C@@H]2C(=O)N3C(C(=O)O)=C(/C=C4\CCN(O)C4=O)CS[C@H]23)cs1	0.06 (≈ 0.125 µM)	1 (≈ 2.08 µM)	4 (≈ 8.32 µM)	16 (≈ 33.3 µM)	0.5 (≈ 1.04 µM)	≤ 0.06	8 (≈ 16.6 µM)	16 (≈ 33.3 µM)	4 (≈ 8.32 µM)
Nc1nc(/C(=N/O)C(=O)N[C@@H]2C(=O)N3C(C(=O)O)=C(/C=C4\CCCN(c5ccccc5)C4=O)CS[C@H]23)cs1	0.12 (≈ 0.216 µM)	2 (≈ 3.61 µM)	8 (≈ 14.4 µM)	32 (≈ 57.7 µM)	1 (≈ 1.8 µM)	1 (≈ 1.8 µM)	> 32	4 (≈ 7.21 µM)	4 (≈ 7.21 µM)
Nc1nc(/C(=N/OC2CCCC2)C(=O)N[C@@H]2C(=O)N3C(C(=O)O)=C(/C=C4\CCN(CC(F)(F)F)C4=O)CS[C@H]23)cs1	≤ 0.06	4 (≈ 6.51 µM)	8 (≈ 13 µM)	8 (≈ 13 µM)	4 (≈ 6.51 µM)	2 (≈ 3.25 µM)	8 (≈ 13 µM)	4 (≈ 6.51 µM)	1 (≈ 1.63 µM)
COc1cccc(CN2CC/C(=C\C3=C(C(=O)O)N4C(=O)[C@@H](NC(=O)/C(=N\O)c5csc(N)n5)[C@H]4SC3)C2=O)c1	≤ 0.06	1 (≈ 1.71 µM)	1 (≈ 1.71 µM)	8 (≈ 13.7 µM)	2 (≈ 3.42 µM)	2 (≈ 3.42 µM)	> 32	4 (≈ 6.84 µM)	1 (≈ 1.71 µM)
Nc1nc(/C(=N/O)C(=O)N[C@@H]2C(=O)N3C(C(=O)O)=C(/C=C4\CCNC4=O)CS[C@H]23)cs1	0.06 (≈ 0.129 µM)	1 (≈ 2.15 µM)	2 (≈ 4.31 µM)	8 (≈ 17.2 µM)	0.5 (≈ 1.08 µM)	≤ 0.06	> 16	0.5 (≈ 1.08 µM)	2 (≈ 4.31 µM)
Nc1nc(/C(=N/OCCF)C(=O)N[C@@H]2C(=O)N3C(C(=O)O)=C(/C=C4\CCN(CC(F)(F)F)C4=O)CS[C@H]23)cs1	≤ 0.06	4 (≈ 6.75 µM)	32 (≈ 54 µM)	16 (≈ 27 µM)	1 (≈ 1.69 µM)	0.5 (≈ 0.844 µM)	8 (≈ 13.5 µM)	2 (≈ 3.38 µM)	1 (≈ 1.69 µM)
Nc1nc(/C(=N/O)C(=O)N[C@@H]2C(=O)N3C(C(=O)O)=C(/C=C4\CCN(C5CC5)C4=O)CS[C@H]23)cs1	0.03 (≈ 0.0595 µM)	1 (≈ 1.98 µM)	1 (≈ 1.98 µM)	8 (≈ 15.9 µM)	0.12 (≈ 0.238 µM)	≤ 0.06	8 (≈ 15.9 µM)	0.12 (≈ 0.238 µM)	2 (≈ 3.96 µM)
C=CC1=C(C(=O)O)N2C(=O)[C@@H](NC(=O)/C(=N\O)c3csc(N)n3)[C@H]2SC1	0.25 (≈ 0.632 µM)	0.5 (≈ 1.26 µM)	16 (≈ 40.5 µM)	16 (≈ 40.5 µM)	8 (≈ 20.2 µM)	0.25 (≈ 0.632 µM)	> 32	16 (≈ 40.5 µM)	4 (≈ 10.1 µM)
COc1cccc(N2CC/C(=C\C3=C(C(=O)O)N4C(=O)[C@@H](NC(=O)/C(=N\O)c5csc(N)n5)[C@H]4SC3)C2=O)c1	≤ 0.06	1 (≈ 1.75 µM)	0.5 (≈ 0.876 µM)	8 (≈ 14 µM)	0.5 (≈ 0.876 µM)	0.5 (≈ 0.876 µM)	> 32	1 (≈ 1.75 µM)	0.5 (≈ 0.876 µM)
Nc1nc(/C(=N/O)C(=O)N[C@@H]2C(=O)N3C(C(=O)O)=C(/C=C4\CCN(c5ccc(O)cc5)C4=O)CS[C@H]23)cs1	0.12 (≈ 0.216 µM)	0.5 (≈ 0.898 µM)	0.5 (≈ 0.898 µM)	4 (≈ 7.19 µM)	≤ 0.06	≤ 0.06	4 (≈ 7.19 µM)	0.25 (≈ 0.449 µM)	1 (≈ 1.8 µM)
C=CCN1CC/C(=C\C2=C(C(=O)O)N3C(=O)[C@@H](NC(=O)/C(=N\O)c4csc(N)n4)[C@H]3SC2)C1=O	≤ 0.06	1 (≈ 1.98 µM)	1 (≈ 1.98 µM)	16 (≈ 31.7 µM)	≤ 0.06	≤ 0.06	16 (≈ 31.7 µM)	0.25 (≈ 0.495 µM)	1 (≈ 1.98 µM)
Nc1nc(/C(=N/O)C(=O)N[C@@H]2C(=O)N3C(C(=O)O)=C(/C=C4\CCN(CC5CC5)C4=O)CS[C@H]23)cs1	0.03 (≈ 0.0579 µM)	1 (≈ 1.93 µM)	1 (≈ 1.93 µM)	16 (≈ 30.9 µM)	0.12 (≈ 0.231 µM)	0.12 (≈ 0.231 µM)	16 (≈ 30.9 µM)	0.25 (≈ 0.482 µM)	1 (≈ 1.93 µM)
CC(C)CO/N=C(\C(=O)N[C@@H]1C(=O)N2C(C(=O)O)=C(/C=C3\CCN(CC(F)(F)F)C3=O)CS[C@H]12)c1csc(N)n1	≤ 0.06	8 (≈ 13.3 µM)	16 (≈ 26.6 µM)	4 (≈ 6.64 µM)	4 (≈ 6.64 µM)	2 (≈ 3.32 µM)	16 (≈ 26.6 µM)	4 (≈ 6.64 µM)	1 (≈ 1.66 µM)
Nc1nc(/C(=N/O)C(=O)N[C@@H]2C(=O)N3C(C(=O)O)=C(/C=C4\CCN(c5cccc([N+](=O)[O-])c5)C4=O)CS[C@H]23)cs1	≤ 0.06	0.5 (≈ 0.854 µM)	0.12 (≈ 0.205 µM)	4 (≈ 6.83 µM)	0.12 (≈ 0.205 µM)	0.12 (≈ 0.205 µM)	16 (≈ 27.3 µM)	0.25 (≈ 0.427 µM)	2 (≈ 3.42 µM)
Nc1nc(/C(=N/O)C(=O)N[C@@H]2C(=O)N3C(C(=O)O)=C(/C=C4\CCN(c5ccc(O)c(O)c5)C4=O)CS[C@H]23)cs1	≤ 0.06	2 (≈ 3.49 µM)	0.5 (≈ 0.873 µM)	16 (≈ 27.9 µM)	0.12 (≈ 0.21 µM)	0.25 (≈ 0.437 µM)	32 (≈ 55.9 µM)	0.25 (≈ 0.437 µM)	2 (≈ 3.49 µM)
Nc1nc(/C(=N/O)C(=O)N[C@@H]2C(=O)N3C(C(=O)O)=C(/C=C4/CN(c5ccccc5)C4=O)CS[C@H]23)cs1	0.12 (≈ 0.228 µM)	0.12 (≈ 0.228 µM)	0.5 (≈ 0.95 µM)	2 (≈ 3.8 µM)	4 (≈ 7.6 µM)	2 (≈ 3.8 µM)	16 (≈ 30.4 µM)	4 (≈ 7.6 µM)	2 (≈ 3.8 µM)
Nc1nc(/C(=N/O)C(=O)N[C@@H]2C(=O)N3C(C(=O)O)=C(/C=C4/CCN(C5CC5)C4=O)CS[C@H]23)cs1	0.25 (≈ 0.495 µM)	1 (≈ 1.98 µM)	16 (≈ 31.7 µM)	16 (≈ 31.7 µM)	0.5 (≈ 0.991 µM)	0.5 (≈ 0.991 µM)	> 32	1 (≈ 1.98 µM)	2 (≈ 3.96 µM)
C#CCN1CC/C(=C\C2=C(C(=O)O)N3C(=O)[C@@H](NC(=O)/C(=N\O)c4csc(N)n4)[C@H]3SC2)C1=O	≤ 0.06	1 (≈ 1.99 µM)	1 (≈ 1.99 µM)	4 (≈ 7.96 µM)	0.12 (≈ 0.239 µM)	≤ 0.06	8 (≈ 15.9 µM)	1 (≈ 1.99 µM)	2 (≈ 3.98 µM)
Nc1nc(/C(=N/O)C(=O)N[C@@H]2C(=O)N3C(C(=O)O)=C(/C=C4\CCN(CC(=O)O)C4=O)CS[C@H]23)cs1	0.12 (≈ 0.23 µM)	16 (≈ 30.6 µM)	8 (≈ 15.3 µM)	> 32	2 (≈ 3.83 µM)	0.12 (≈ 0.23 µM)	> 32	8 (≈ 15.3 µM)	2 (≈ 3.83 µM)
Cc1cc(N2CC/C(=C\C3=C(C(=O)O)N4C(=O)[C@@H](NC(=O)/C(=N\O)c5csc(N)n5)[C@H]4SC3)C2=O)no1	0.12 (≈ 0.22 µM)	1 (≈ 1.83 µM)	0.25 (≈ 0.458 µM)	8 (≈ 14.7 µM)	0.12 (≈ 0.22 µM)	0.12 (≈ 0.22 µM)	> 32	0.5 (≈ 0.916 µM)	2 (≈ 3.67 µM)
